According to ChEMBL document CHEMBL1128245, “Dual-acting thromboxane receptor antagonist/synthase inhibitors: synthesis and biological properties of [2-substituted-4-(3-pyridyl)-1,3-dioxan-5-yl] alkenoic acids” (J Med Chem, 1995):

How the values were obtained:
Prostacyclin synthase = target: T1, Prostacyclin synthase (Homo sapiens, UniProt Q16647); experiment: In vitro inhibition of Prostaglandin I2 synthase in cultured human endothelial cells
T1 sequence (Q16647 whole entry): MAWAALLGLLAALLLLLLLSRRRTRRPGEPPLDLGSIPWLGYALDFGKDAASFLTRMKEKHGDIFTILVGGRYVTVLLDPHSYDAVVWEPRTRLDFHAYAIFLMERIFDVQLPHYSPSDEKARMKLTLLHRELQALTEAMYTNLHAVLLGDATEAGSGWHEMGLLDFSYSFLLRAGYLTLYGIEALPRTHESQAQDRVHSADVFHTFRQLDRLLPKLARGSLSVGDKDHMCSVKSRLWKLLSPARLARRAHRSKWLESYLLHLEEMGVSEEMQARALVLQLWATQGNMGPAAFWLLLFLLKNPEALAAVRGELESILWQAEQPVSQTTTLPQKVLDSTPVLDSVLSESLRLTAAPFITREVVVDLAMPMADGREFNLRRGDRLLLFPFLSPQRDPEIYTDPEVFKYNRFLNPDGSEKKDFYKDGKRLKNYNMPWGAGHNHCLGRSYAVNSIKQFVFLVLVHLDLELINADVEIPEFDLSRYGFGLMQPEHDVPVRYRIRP

Thromboxane-A synthase = target: T2, Thromboxane-A synthase (Homo sapiens, UniProt P24557); experiment: In vitro Inhibition of thromboxane synthase from human blood platelet microsomes
T2 sequence (P24557 whole entry): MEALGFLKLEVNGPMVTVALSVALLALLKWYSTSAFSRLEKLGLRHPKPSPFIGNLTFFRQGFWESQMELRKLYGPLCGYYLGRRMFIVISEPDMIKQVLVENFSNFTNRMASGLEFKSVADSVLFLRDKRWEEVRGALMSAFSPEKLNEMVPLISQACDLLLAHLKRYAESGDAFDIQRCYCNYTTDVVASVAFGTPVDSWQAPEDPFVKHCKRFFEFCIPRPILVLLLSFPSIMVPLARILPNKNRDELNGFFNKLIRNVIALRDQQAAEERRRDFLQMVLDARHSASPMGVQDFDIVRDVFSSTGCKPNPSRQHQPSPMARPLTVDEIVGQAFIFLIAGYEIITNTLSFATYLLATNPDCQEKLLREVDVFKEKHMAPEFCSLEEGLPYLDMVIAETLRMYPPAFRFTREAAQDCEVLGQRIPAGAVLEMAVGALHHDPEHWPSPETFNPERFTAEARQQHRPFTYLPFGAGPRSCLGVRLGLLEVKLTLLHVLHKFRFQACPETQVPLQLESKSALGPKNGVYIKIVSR
Summary of the method: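 Human blood platelet microsomes incubated with [1-14C]arachidonic acid with or without inhibitor. Conversion to labeled thromboxane B2 quantified radiochromatographically. n = 2.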

Homo sapiens = species: Homo sapiens; experiment: In vitro inhibition of U-46,619-induced aggregation of unwashed human platelets.; type: functional; conditions: for Kb: Homo sapiens, read-out: pA2 (converted)
Summary of the method: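 Citrated (3.2%) human venous blood spun at 200g for 10 min. Platelet-rich plasma aggregated with U46619 with or without several antagonist concentrations.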

Row | Compound | IC50 (Prostacyclin synthase) [nM] | IC50 (Thromboxane-A synthase) [nM] | Kb (Homo sapiens) [nM] | pA2 (Homo sapiens)
1 | CC(C)(Oc1ccccc1Br)C1OCC(C/C=C\CCC(=O)O)C(c2cccnc2)O1 (stereo unspecified) | 7000 | 29 | 63.1 | –
2 | CC(C)(Oc1ccc(C#N)cc1)C1OCC(C/C=C\CCC(=O)O)C(c2cccnc2)O1 (stereo unspecified) | 4000 | 46 | 129 | –
3 | O=C(O)CC/C=C\CC1COC(c2cccc3ccccc23)OC1c1cccnc1 (stereo unspecified) | – | 40 | 631 | –
4 | Cc1ccc(OC(C)(C)C2OCC(C/C=C\CCC(=O)O)C(c3cccnc3)O2)cc1 (stereo unspecified) | 25000 | 360 | 631 | –
5 | O=C(O)CC/C=C\C[C@@H]1CO[C@H](c2ccccc2Cl)O[C@@H]1c1ccccc1O | – | > 100000 | 6.92 | –
6 | CC(C)(Oc1ccc(Br)cc1)C1OCC(C/C=C\CCC(=O)O)C(c2cccnc2)O1 (stereo in doubt; 7b) | 3400 | 51 | – | 6.42
7 | COC(=O)c1ccccc1OC(C)(C)C1OCC(C/C=C\CCC(=O)O)C(c2cccnc2)O1 (stereo unspecified) | 73000 | 66 | 64.6 | –
8 | COc1ccc(OC(C)(C)C2OCC(C/C=C\CCC(=O)O)C(c3cccnc3)O2)c([N+](=O)[O-])c1 (stereo unspecified) | 23000 | 37 | 6.17 | –
9 | O=C(O)CCCC/C=C(\c1ccccc1)c1cccnc1 [(E)-ISBOGREL] | > 100000 | – | – | –
10 | CC(C)(Sc1ccccc1C#N)C1OCC(C/C=C\CCC(=O)O)C(c2cccnc2)O1 (stereo unspecified) | – | 40 | 316 | –
11 | CSc1ccccc1OC(C)(C)C1OCC(C/C=C\CCC(=O)O)C(c2cccnc2)O1 (stereo unspecified) | > 100000 | 36 | 89.1 | –
12 | CC(C)(Oc1ccc(Br)cc1)C1OCC(C/C=C\CCC(=O)O)C(c2cccnc2)O1 (stereo in doubt; 7p) | < 1000 | > 10000 | – | 5.61
13 | O=C(O)CC/C=C\CC1COC(c2ccco2)OC1c1cccnc1 (stereo unspecified) | – | 164 | 1260 | –
14 | O=C(O)CC/C=C\CC1COC(c2ccc([N+](=O)[O-])cc2)OC1c1cccnc1 (stereo unspecified) | 13000 | 39 | 933 | –
15 | CSc1ccc(OC(C)(C)C2OCC(C/C=C\CCC(=O)O)C(c3cccnc3)O2)cc1 (stereo unspecified) | 32000 | 39 | 372 | –
16 | CC(C)(Oc1cccc(F)c1)C1OCC(C/C=C\CCC(=O)O)C(c2cccnc2)O1 (stereo unspecified) | 40000 | 26 | 126 | –
17 | CC(C)(Oc1ccccc1O)C1OCC(C/C=C\CCC(=O)O)C(c2cccnc2)O1 (stereo unspecified) | > 100000 | 32 | 95.5 | –
18 | Cc1ccc(OC(C)(C)C2OCC(C/C=C\CCC(=O)O)C(c3cccnc3)O2)c([N+](=O)[O-])c1 (stereo in doubt; 7w) | 33000 | 27 | – | 8.34
19 | Cc1ccc(SC(C)(C)C2OCC(C/C=C\CCC(=O)O)C(c3cccnc3)O2)c([N+](=O)[O-])c1 (stereo unspecified) | – | 30 | 158 | –
20 | O=C(O)CC/C=C\CC1COC(c2ccc(Cl)c(Cl)c2)OC1c1cccnc1 (stereo unspecified) | 9000 | 42 | 776 | –
21 | CC(C)(Cc1ccc(F)cc1C#N)C1OCC(C/C=C\CCC(=O)O)C(c2cccnc2)O1 (stereo unspecified) | 7000 | < 10 | 2.19 | –
22 | O=C(O)CC/C=C\CC1COC(c2cccs2)OC1c1cccnc1 (stereo unspecified) | – | 71 | 1000 | –
23 | N#Cc1ccc(C2OCC(C/C=C\CCC(=O)O)C(c3cccnc3)O2)cc1 (stereo unspecified) | > 100000 | 24 | 1290 | –
24 | CC(C)(Oc1ccccc1)C1OCC(C/C=C\CCC(=O)O)C(c2cccnc2)O1 (stereo unspecified) | 75000 | 52 | 75.9 | –
25 | CC(C)(Oc1ccc(F)cc1[N+](=O)[O-])C1OCC(C/C=C\CCC(=O)O)C(c2cccnc2)O1 (stereo unspecified) | 9000 | 20 | 2.51 | –
26 | O=C(O)CC/C=C\CC1COC(c2ccsc2)OC1c1cccnc1 (stereo unspecified) | – | 500 | 1580 | –
27 | O=C(O)CC/C=C\CC1COC(c2cccnc2)OC1c1cccnc1 (stereo unspecified) | – | 220 | 759 | –

Row | Compound | IC50 (Prostacyclin synthase) [nM] | IC50 (Thromboxane-A synthase) [nM] | Kb (Homo sapiens) [nM] | pA2 (Homo sapiens)
28 | CC(C)(Cc1ccccc1)C1OCC(C/C=C\CCC(=O)O)C(c2cccnc2)O1 (stereo unspecified) | 13000 | 12 | 513 | –
29 | Cc1ccc(C#N)c(OC(C)(C)C2OCC(C/C=C\CCC(=O)O)C(c3cccnc3)O2)c1 (stereo unspecified) | > 100000 | 50 | 15.8 | –
30 | CC(C)(Oc1ccc(Br)cc1)C1OCC(C/C=C\CCC(=O)O)C(c2cccnc2)O1 (stereo in doubt; 7q) | 4000 | 22 | – | 6.48
31 | CC(C)(Oc1ccc(S(C)(=O)=O)cc1)C1OCC(C/C=C\CCC(=O)O)C(c2cccnc2)O1 (stereo unspecified) | 8000 | 34 | 91.2 | –
32 | CC(C)(Cc1ccccc1C#N)C1OCC(C/C=C\CCC(=O)O)C(c2cccnc2)O1 (stereo unspecified) | 14000 | 37 | 27.5 | –
33 | CC(=O)c1ccc(OC(C)(C)C2OCC(C/C=C\CCC(=O)O)C(c3cccnc3)O2)c([N+](=O)[O-])c1 (stereo unspecified) | 4000 | < 10 | 1.51 | –
34 | COc1ccc(SC(C)(C)C2OCC(C/C=C\CCC(=O)O)C(c3cccnc3)O2)c([N+](=O)[O-])c1 (stereo unspecified) | – | 40 | 158 | –
35 | CC(C)(C1OCC(C/C=C\CCC(=O)O)C(c2cccnc2)O1)S(=O)(=O)c1ccccc1 (stereo unspecified) | – | 40 | 3160 | –
36 | CC(C)(Oc1ccccc1C#N)C1OCC(C/C=C\CCC(=O)O)C(c2cccnc2)O1 (stereo unspecified) | 3000 | 45 | 13.2 | –
37 | COc1ccccc1OC(C)(C)C1OCC(C/C=C\CCC(=O)O)C(c2cccnc2)O1 (stereo unspecified) | 51000 | 60 | 224 | –
38 | CC(C)(Cc1ccc(F)cc1)C1OCC(C/C=C\CCC(=O)O)C(c2cccnc2)O1 (stereo unspecified) | 2000 | 45 | 89.1 | –
39 | CC(C)(Sc1ccccc1)C1OCC(C/C=C\CCC(=O)O)C(c2cccnc2)O1 (stereo unspecified) | – | 40 | 200 | –
40 | O=C(O)CC/C=C\CC1COC(c2ccccc2Cl)OC1c1cccnc1 (stereo unspecified) | – | 48 | 759 | –
41 | CSc1ccc(OC(C)(C)C2OCC(C/C=C\CCC(=O)O)C(c3cccnc3)O2)c([N+](=O)[O-])c1 (stereo unspecified) | 5000 | 22 | 4.47 | –
42 | COc1ccc(OC(C)(C)C2OCC(C/C=C\CCC(=O)O)C(c3cccnc3)O2)cc1 (stereo unspecified) | > 100000 | 41 | 302 | –
43 | CC(C)(C)c1ccc(OC(C)(C)C2OCC(C/C=C\CCC(=O)O)C(c3cccnc3)O2)cc1 (stereo unspecified) | – | 280 | 1910 | –
44 | CC(C)(Oc1ccccc1F)C1OCC(C/C=C\CCC(=O)O)C(c2cccnc2)O1 (stereo unspecified) | < 1000 | 45 | 166 | –
45 | O=C(O)CC/C=C\CC1COC(c2ccc(Cl)cc2Cl)OC1c1cccnc1 (stereo unspecified) | 2500 | 42 | 891 | –
46 | Cc1ccc(OC(C)(C)C2OCC(C/C=C\CCC(=O)O)C(c3cccnc3)O2)c(C#N)c1 (stereo in doubt; 7af) | 12000 | 25 | 3.98 | –
47 | Cc1cccc(C#N)c1OC(C)(C)C1OCC(C/C=C\CCC(=O)O)C(c2cccnc2)O1 (stereo unspecified) | 60000 | 90 | 25.1 | –
48 | Cc1ccc(OC(C)(C)C2OCC(C/C=C\CCC(=O)O)C(c3cccnc3)O2)c(C#N)c1 (stereo in doubt; 7ac) | 47000 | 50 | – | 8.1
49 | CC(C)(Oc1ccccc1S(C)(=O)=O)C1OCC(C/C=C\CCC(=O)O)C(c2cccnc2)O1 (stereo unspecified) | 2000 | 45 | 589 | –
50 | O=C(O)CC/C=C\CC1COC(c2ccc(C(F)(F)F)cc2)OC1c1cccnc1 (stereo unspecified) | – | 44 | 1780 | –
51 | O=C(O)CC/C=C\CC1COC(c2ccc3ccccc3c2)OC1c1cccnc1 (stereo unspecified) | – | 50 | 1780 | –
52 | Cc1ccc(OC(C)(C)C2OCC(C/C=C\CCC(=O)O)C(c3cccnc3)O2)c([N+](=O)[O-])c1 (stereo in doubt; 7y) | – | > 10000 | – | < 5
53 | CC(C)(Oc1ccc(F)cc1C#N)C1OCC(C/C=C\CCC(=O)O)C(c2cccnc2)O1 (stereo unspecified) | 37000 | 15 | 0.708 | –
